Common to all, as to assay type: functional
Assay [1] concerns Vero. The assay is described as follows: Antiviral activity against HSV-1 (Herpes simplex virus) in vero cells. Conditions: Chlorocebus sabaeus, read-out: ED50 (the source's name). The gist of the method: (§1)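 Vero target cells infected with HSV-1 McIntyre or HSV-2 MS for 2.5 h, washed, then mixed 1:50 with uninfected Vero cells preincubated 2.5 h with compound. Virus antigen in culture medium measured by HSV-1/HSV-2 antigen ELISA. ED50 is the dose giving 50% protection, mean of three independent determinations.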

In assay [2] the test system is Vero. The assay is described as follows: Cytotoxic dose of compound required to reduce the viability of normal uninfected vero cells by 50%. The conditions noted are these: Chlorocebus sabaeus, read-out: CD50 (the source's name). The gist of the method: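 Uninfected Vero cells were grown with compound, and cytotoxicity was read as concentration-dependent inhibition of cell proliferation relative to control cultures. CD50 is the dose reducing viability by 50%, mean of three independent determinations.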

Assay [3] has as its system Vero. The assay is described as follows: Antiviral activity against HSV-2 (Herpes simplex virus) in vero cells. The conditions noted are these: Chlorocebus sabaeus, read-out: ED50 (the source's name). A digest of the protocol:
as §1

The nature of assay [4]: Selectivity index against HSV-1 was determined as CD50/ED50 ratio. A digest of the protocol: (§2)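 CD50 (50% reduction of proliferation of uninfected Vero cells) divided by ED50 (50% protection against HSV-1 or HSV-2 in Vero cells, antigen ELISA after 5 days). Each is the mean of three independent determinations.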
A short description of assay [5]: Selectivity index against HSV-2 was determined as CD50/ED50 ratio. A digest of the protocol: as §2

Consider `CC(=O)OCC1OC(SC2=N/C(=C\c3ccccc3)C(=O)N2c2ccccc2)C(OC(C)=O)C(OC(C)=O)C1OC(C)=O` (stereo not drawn), for which the results for the EC50 with Vero [1] and in the assay on Vero [3] were above 100 µM and 100 µM, respectively. The CC50 with Vero [2] was above 100 µM.

On to `COc1ccc(N2C(=O)/C(=C/c3cccs3)N=C2SC2OC(COC(C)=O)C(OC(C)=O)C(OC(C)=O)C2OC(C)=O)cc1` (stereo not drawn), for which the EC50 in the assay with Vero [1] and with Vero [3] was 27 µM in each case. Further, the CC50 in the assay with Vero [2] was 35 µM. The Selectivity index in assay [4] and in assay [5] was 1.3 in each case.

For the compound `Nc1nc2c(ncn2COCCO)c(=O)[nH]1` [ACYCLOVIR], the EC50 in the assay on Vero [1] and with Vero [3] was 0.5 µM each time. The CC50 with Vero [2] was above 50 µM. The Selectivity index in assay [4] and in assay [5] was above 100 throughout.

As to `CC(=O)OCC1OC(Sc2nc(/C=C3\C=Nc4ccccc43)c(O)n2-c2ccccc2)C(OC(C)=O)C(OC(C)=O)C1OC(C)=O` (stereo not drawn), the results for the EC50 with Vero [1] and in the assay with Vero [3] were 46 µM and 40 µM, respectively. Besides, the CC50 in the assay on Vero [2] is above 100 µM. For the same compound, the Selectivity index in assay [4] is above 2.2; in assay [5], above 2.5.

On to `CC(=O)OCC1OC(SC2=N/C(=C\c3cccs3)C(=O)N2c2cccc(C)c2)C(OC(C)=O)C(OC(C)=O)C1OC(C)=O` (stereo not drawn), for which the EC50 with Vero [1] amounted to 10 µM; in the assay with Vero [3], 19 µM. For the same compound, in the assay on Vero [2], the CC50 stood at 25 µM. Also, the values for the Selectivity index in assay [4] and in assay [5] were 2.5 and 1.3, respectively.

For the compound `CC(=O)OCC1OC(SC2=N/C(=C\c3cccs3)C(=O)N2c2ccccc2)C(OC(C)=O)C(OC(C)=O)C1OC(C)=O` (stereo not drawn), the EC50 in the assay on Vero [1] was 0.4 µM; with Vero [3], 0.7 µM. For the same compound, the CC50 in the assay with Vero [2] was determined as 24 µM. The figures for the Selectivity index in assay [4] and in assay [5] were 60 and 34, respectively.

In the case of `O=c1[nH]c(=O)n([C@H]2C[C@H](O)[C@@H](CO)O2)cc1/C=C/Br` [BRIVUDINE], the EC50 in the assay on Vero [1] worked out at 0.3 µM; in the assay with Vero [3] it was 6.8 µM. Besides, the CC50 in the assay with Vero [2] is above 100 µM. For the same compound, the Selectivity index is above 333 in assay [4] and above 15 in assay [5].

In the case of `CCOC(=O)c1ccc(N2C(=O)/C(=C/c3cccs3)N=C2SC2OC(COC(C)=O)C(OC(C)=O)C(OC(C)=O)C2OC(C)=O)cc1` (stereo not drawn), the values for the EC50 in the assay on Vero [1] and with Vero [3] were 32 µM and 46 µM, respectively. For the same compound, the CC50 in the assay with Vero [2] came out at 46 µM. In addition, the Selectivity index in assay [4] turned out to be 1.4; in assay [5], 1.

Turning to `CC(=O)OCC1OC(SC2=NC(=C(C)C)C(=O)N2c2ccccc2)C(OC(C)=O)C(OC(C)=O)C1OC(C)=O` (stereo not drawn), the EC50 was 119 µM with Vero [1] and 100 µM in the assay on Vero [3]. The CC50 in the assay with Vero [2] was above 200 µM. For the same compound, the Selectivity index in assay [4] was above 1.6; in assay [5], above 2.

On to `CC(=O)OCC1OC(SC2=N/C(=C\c3cccs3)C(=O)N2c2ccc(Cl)cc2)C(OC(C)=O)C(OC(C)=O)C1OC(C)=O` (stereo not drawn), for which the figures for the EC50 with Vero [1] and with Vero [3] were 0.6 µM and 1 µM, respectively. Moreover, in the assay with Vero [2], the CC50 stood at 20 µM. In addition, the Selectivity index in assay [4] amounted to 33; in assay [5] it was 20.

Source of the values: ChEMBL document CHEMBL1127499, “S-glucosylated hydantoins as new antiviral agents” (1994).
